Series [1] can be described thus: Plasma concentration in C57Bl/6 mouse at 50 mg/kg, ip administered for 13 day and measured 8 hr post last dose by LC-MS/MS analysis. Type of series: ADME, organism-based.
Series [2] addresses Cyclin-dependent kinase 8/19 (Homo sapiens, UniProt P49336+Q9BWU1). Put plainly: Inhibition of CDK8/CDK11 in human HeLa cells lysate at 2 uM pre incubated for 15 mins followed by ATP acyl phosphate probe addition and measured after 10 mins by LC-MS/MS analysis relative to control. Type of series: subcellular. The conditions noted are these: time 25.0 min. An outline of the steps:
(§1)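 KiNativ profiling in HeLa lysate (5 mg/mL total protein). Lysate incubated 15 min with inhibitor at 50, 10, 2, 0.8 or 0 μM. ATP or ADP acylphosphate probe then added (5 μM final) and reacted 10 min. Reaction stopped with urea and analysed by targeted MS, using up to four fragment ions per kinase peptide-probe conjugate. % inhibition taken against untreated lysate. Run in duplicate.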

Series [3] has as its target T1, Serine/threonine-protein kinase Sgk3 (Homo sapiens) (UniProt Q96BR1).
T1 sequence (whole entry): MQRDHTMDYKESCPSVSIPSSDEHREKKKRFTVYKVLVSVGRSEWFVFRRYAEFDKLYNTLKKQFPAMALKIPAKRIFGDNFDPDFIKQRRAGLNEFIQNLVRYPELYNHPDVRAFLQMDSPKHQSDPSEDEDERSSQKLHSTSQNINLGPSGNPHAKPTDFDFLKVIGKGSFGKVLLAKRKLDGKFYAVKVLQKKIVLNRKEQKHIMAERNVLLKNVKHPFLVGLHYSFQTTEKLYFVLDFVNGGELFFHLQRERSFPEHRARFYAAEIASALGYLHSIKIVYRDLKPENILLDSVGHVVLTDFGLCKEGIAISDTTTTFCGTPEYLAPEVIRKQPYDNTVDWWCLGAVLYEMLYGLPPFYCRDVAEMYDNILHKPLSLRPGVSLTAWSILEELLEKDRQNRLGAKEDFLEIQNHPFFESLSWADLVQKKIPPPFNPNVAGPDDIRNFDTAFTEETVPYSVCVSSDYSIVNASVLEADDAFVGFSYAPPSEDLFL
Description: Inhibition of SGK3 in human HeLa cells lysate at 50 uM pre incubated for 15 mins followed by ATP acyl phosphate probe addition and measured after 10 mins by LC-MS/MS analysis relative to control. Type of series: subcellular. The conditions noted are these: time 25.0 min.

A short description of series [4]: Half life in Sprague-Dawley rat at 1 mg/kg, iv measured up to 8 hrs by LC-MS/MS analysis. Type of series: ADME, organism-based. The conditions noted are these: in vivo.
A short description of series [5]: Inhibition of MST4/YSK1 in human HeLa cells lysate at 10 uM pre incubated for 15 mins followed by ATP acyl phosphate probe addition and measured after 10 mins by LC-MS/MS analysis relative to control. Conditions: 25 min, condition cancer.
The target of series [6] is Mitogen-activated protein kinase kinase kinase 20 (Homo sapiens, UniProt Q9NYL2). Description: Inhibition of ZAK in human HeLa cells lysate at 2 uM pre incubated for 15 mins followed by ATP acyl phosphate probe addition and measured after 10 mins by LC-MS/MS analysis relative to control. Type of series: subcellular. Conditions: time 25.0 min.
Series [7] is described as follows: Toxicity in C57Bl/6 mouse assessed as effect on total protein level at 50 mg/kg, ip for 14 days (reference value: 5.8 g/dl). Type of series: organism-based. Conditions: in vivo, 336 h, time 14 day.
In series [8] the target is Serine/threonine-protein kinase 24 (Homo sapiens, UniProt Q9Y6E0). Put plainly: Inhibition of MST3 in human HeLa cells lysate pre incubated for 15 mins followed by ADP acyl phosphate probe addition and measured after 10 mins by LC-MS/MS analysis. Type of series: subcellular.
Series [9] in a line: Inhibition of NEK6/7 in human HeLa cells lysate pre incubated for 15 mins followed by ATP acyl phosphate probe addition and measured after 10 mins by LC-MS/MS analysis. Type of series: subcellular.
In series [10] the target is Mixed lineage kinase domain-like protein (Homo sapiens, UniProt Q8NB16). Put plainly: Inhibition of MLKL in human HeLa cells lysate pre incubated for 15 mins followed by ATP acyl phosphate probe addition and measured after 10 mins by LC-MS/MS analysis. Type of series: subcellular.
Series [11] in a line: Toxicity in C57Bl/6 mouse assessed as distress effect at 50 mg/kg, ip for 14 days. Type of series: organism-based. The conditions noted are these: in vivo, 336 h, time 14 day.
Series [12] deals with Serine/threonine-protein kinase Nek3 (Homo sapiens, UniProt P51956). Description: Inhibition of NEK3 in human HeLa cells lysate pre incubated for 15 mins followed by ADP acyl phosphate probe addition and measured after 10 mins by LC-MS/MS analysis. Type of series: subcellular.
For series [13], the target named is STE20-like serine/threonine-protein kinase (Homo sapiens, UniProt Q9H2G2). Description: Inhibition of SLK in human HeLa cells lysate at 50 uM pre incubated for 15 mins followed by ADP acyl phosphate probe addition and measured after 10 mins by LC-MS/MS analysis relative to control. Type of series: subcellular. Conditions: time 25.0 min.
In series [14] the target is Ribosomal protein S6 kinase alpha-3 (Homo sapiens, UniProt P51812). Put plainly: Inhibition of RSK2 domain 2 in human HeLa cells lysate at 50 uM pre incubated for 15 mins followed by ADP acyl phosphate probe addition and measured after 10 mins by LC-MS/MS analysis relative to control. Type of series: subcellular. The conditions noted are these: time 25.0 min.
Series [15] in a line: Inhibition of MSK1/2 domain 1 in human HeLa cells lysate at 10 uM pre incubated for 15 mins followed by ATP acyl phosphate probe addition and measured after 10 mins by LC-MS/MS analysis relative to control. Conditions: 25 min, condition cancer.
Series [16] addresses Mitogen-activated protein kinase kinase kinase 7 (Homo sapiens, UniProt O43318). Put plainly: Inhibition of TAK1 in human HeLa cells lysate pre incubated for 15 mins followed by ATP acyl phosphate probe addition and measured after 10 mins by LC-MS/MS analysis. Type of series: subcellular.
For series [17], the target named is Cyclin-dependent kinase 10 (Homo sapiens, UniProt Q15131). Description: Inhibition of CDK10 in human HeLa cells lysate at 10 uM pre incubated for 15 mins followed by ATP acyl phosphate probe addition and measured after 10 mins by LC-MS/MS analysis relative to control. Type of series: subcellular. Conditions: time 25.0 min. In outline: as §1
Series [18] deals with Phosphatidylinositol 4-phosphate 3-kinase C2 domain-containing subunit beta (Homo sapiens, UniProt O00750). Description: Inhibition of PIK3C2B in human HeLa cells lysate at 2 uM pre incubated for 15 mins followed by ATP acyl phosphate probe addition and measured after 10 mins by LC-MS/MS analysis relative to control. Type of series: subcellular. Conditions: time 25.0 min.

The target of series [19] is Cyclin-dependent kinase 13 (Homo sapiens, UniProt Q14004). Description: Inhibition of CHED in human HeLa cells lysate at 2 uM pre incubated for 15 mins followed by ADP acyl phosphate probe addition and measured after 10 mins by LC-MS/MS analysis relative to control. Type of series: subcellular. The conditions noted are these: time 25.0 min. In outline: as §1
The nature of series [20]: Inhibition of MAP3K2/MAP3K3 in human HeLa cells lysate pre incubated for 15 mins followed by ADP acyl phosphate probe addition and measured after 10 mins by LC-MS/MS analysis. Type of series: subcellular.
Series [21] can be described thus: Toxicity in C57Bl/6 mouse assessed as effect on alkaline phosphatase level at 50 mg/kg, ip for 14 days (reference value: 51 U/L). Type of series: organism-based. Conditions: in vivo, 336 h, time 14 day.
Series [22] in a line: Toxicity in C57Bl/6 mouse assessed as effect on phosphorus level at 50 mg/kg, ip for 14 days (reference value: 6.8 mg/dl). Type of series: organism-based. Conditions: in vivo, 336 h, time 14 day.
Series [23] in a line: Inhibition of SRC/FYN/YES in human HeLa cells lysate pre incubated for 15 mins followed by ATP acyl phosphate probe addition and measured after 10 mins by LC-MS/MS analysis. Type of series: subcellular.

What is called inhibition is the drop in the measured response relative to a control, in per cent. As a reminder, the half-life is the time needed for the level to fall by half in the phase considered. High values mean slow decline, low ones rapid decline. As usually defined, the IC50 is the point on the concentration scale where inhibition reaches its midpoint. A high value points to weaker potency in that assay.

Where only a bound is given, the exact number is not on record here.

Chain of Serine/threonine-protein kinase 24 (Q9Y6E0 whole entry): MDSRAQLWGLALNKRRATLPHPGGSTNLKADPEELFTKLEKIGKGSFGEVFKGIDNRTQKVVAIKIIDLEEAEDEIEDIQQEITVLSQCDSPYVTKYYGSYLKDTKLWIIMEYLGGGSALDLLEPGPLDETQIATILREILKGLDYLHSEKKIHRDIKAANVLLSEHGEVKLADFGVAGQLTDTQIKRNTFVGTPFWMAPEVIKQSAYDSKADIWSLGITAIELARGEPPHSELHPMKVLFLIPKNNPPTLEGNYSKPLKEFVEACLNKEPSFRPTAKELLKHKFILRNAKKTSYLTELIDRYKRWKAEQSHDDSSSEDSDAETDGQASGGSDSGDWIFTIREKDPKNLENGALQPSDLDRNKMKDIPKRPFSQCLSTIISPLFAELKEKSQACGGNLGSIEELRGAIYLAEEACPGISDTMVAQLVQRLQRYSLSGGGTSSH
Chain of Mixed lineage kinase domain-like protein (Q8NB16 whole entry, the tested form may be a part): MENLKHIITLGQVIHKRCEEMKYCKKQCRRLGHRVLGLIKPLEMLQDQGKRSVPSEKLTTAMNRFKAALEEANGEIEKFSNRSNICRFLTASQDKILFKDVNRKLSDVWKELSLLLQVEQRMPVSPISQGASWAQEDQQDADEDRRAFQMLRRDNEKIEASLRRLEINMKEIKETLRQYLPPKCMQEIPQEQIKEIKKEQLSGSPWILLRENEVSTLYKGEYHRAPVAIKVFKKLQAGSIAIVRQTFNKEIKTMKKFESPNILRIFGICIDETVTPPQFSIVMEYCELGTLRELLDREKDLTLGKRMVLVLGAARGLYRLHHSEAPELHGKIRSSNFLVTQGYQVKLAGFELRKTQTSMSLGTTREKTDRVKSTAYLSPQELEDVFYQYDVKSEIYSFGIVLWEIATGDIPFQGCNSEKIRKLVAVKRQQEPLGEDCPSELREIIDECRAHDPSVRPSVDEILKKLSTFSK
Chain of Serine/threonine-protein kinase Nek3 (P51956 whole entry): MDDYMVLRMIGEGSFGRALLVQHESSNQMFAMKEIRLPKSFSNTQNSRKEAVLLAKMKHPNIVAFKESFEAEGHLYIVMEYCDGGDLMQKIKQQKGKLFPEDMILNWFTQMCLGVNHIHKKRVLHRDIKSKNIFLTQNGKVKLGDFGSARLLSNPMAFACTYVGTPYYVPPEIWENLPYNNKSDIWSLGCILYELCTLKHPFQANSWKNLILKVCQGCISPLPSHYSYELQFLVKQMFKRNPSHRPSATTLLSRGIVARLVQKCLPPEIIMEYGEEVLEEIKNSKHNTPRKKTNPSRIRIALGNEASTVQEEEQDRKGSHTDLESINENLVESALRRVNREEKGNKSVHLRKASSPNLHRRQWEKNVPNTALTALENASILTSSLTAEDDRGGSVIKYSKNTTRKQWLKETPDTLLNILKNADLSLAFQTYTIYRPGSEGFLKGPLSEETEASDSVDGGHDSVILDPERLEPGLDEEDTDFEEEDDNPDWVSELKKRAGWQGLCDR
Chain of Mitogen-activated protein kinase kinase kinase 20 (Q9NYL2 2-800 limits assumed): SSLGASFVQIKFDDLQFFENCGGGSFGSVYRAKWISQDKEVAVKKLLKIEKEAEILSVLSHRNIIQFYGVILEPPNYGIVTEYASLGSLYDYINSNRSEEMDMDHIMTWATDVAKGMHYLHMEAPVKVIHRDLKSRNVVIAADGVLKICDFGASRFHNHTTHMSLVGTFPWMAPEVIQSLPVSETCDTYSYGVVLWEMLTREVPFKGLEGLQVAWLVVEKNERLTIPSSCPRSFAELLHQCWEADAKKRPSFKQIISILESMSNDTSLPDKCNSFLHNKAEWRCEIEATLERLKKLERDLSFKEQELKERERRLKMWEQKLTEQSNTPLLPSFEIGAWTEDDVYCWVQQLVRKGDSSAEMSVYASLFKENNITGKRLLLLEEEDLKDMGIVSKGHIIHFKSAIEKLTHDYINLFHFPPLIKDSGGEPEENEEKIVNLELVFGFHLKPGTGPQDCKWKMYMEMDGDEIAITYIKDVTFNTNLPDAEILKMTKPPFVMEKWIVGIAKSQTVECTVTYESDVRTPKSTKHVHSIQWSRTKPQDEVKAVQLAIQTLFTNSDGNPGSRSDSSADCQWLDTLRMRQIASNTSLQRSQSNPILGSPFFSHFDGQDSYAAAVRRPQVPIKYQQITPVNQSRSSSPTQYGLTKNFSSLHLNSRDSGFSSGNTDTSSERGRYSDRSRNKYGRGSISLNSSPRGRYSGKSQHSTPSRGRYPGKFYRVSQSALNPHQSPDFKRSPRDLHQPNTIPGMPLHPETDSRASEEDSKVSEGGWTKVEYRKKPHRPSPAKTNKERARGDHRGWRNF
Chain of Cyclin-dependent kinase 13 (Q14004 whole entry, looked up): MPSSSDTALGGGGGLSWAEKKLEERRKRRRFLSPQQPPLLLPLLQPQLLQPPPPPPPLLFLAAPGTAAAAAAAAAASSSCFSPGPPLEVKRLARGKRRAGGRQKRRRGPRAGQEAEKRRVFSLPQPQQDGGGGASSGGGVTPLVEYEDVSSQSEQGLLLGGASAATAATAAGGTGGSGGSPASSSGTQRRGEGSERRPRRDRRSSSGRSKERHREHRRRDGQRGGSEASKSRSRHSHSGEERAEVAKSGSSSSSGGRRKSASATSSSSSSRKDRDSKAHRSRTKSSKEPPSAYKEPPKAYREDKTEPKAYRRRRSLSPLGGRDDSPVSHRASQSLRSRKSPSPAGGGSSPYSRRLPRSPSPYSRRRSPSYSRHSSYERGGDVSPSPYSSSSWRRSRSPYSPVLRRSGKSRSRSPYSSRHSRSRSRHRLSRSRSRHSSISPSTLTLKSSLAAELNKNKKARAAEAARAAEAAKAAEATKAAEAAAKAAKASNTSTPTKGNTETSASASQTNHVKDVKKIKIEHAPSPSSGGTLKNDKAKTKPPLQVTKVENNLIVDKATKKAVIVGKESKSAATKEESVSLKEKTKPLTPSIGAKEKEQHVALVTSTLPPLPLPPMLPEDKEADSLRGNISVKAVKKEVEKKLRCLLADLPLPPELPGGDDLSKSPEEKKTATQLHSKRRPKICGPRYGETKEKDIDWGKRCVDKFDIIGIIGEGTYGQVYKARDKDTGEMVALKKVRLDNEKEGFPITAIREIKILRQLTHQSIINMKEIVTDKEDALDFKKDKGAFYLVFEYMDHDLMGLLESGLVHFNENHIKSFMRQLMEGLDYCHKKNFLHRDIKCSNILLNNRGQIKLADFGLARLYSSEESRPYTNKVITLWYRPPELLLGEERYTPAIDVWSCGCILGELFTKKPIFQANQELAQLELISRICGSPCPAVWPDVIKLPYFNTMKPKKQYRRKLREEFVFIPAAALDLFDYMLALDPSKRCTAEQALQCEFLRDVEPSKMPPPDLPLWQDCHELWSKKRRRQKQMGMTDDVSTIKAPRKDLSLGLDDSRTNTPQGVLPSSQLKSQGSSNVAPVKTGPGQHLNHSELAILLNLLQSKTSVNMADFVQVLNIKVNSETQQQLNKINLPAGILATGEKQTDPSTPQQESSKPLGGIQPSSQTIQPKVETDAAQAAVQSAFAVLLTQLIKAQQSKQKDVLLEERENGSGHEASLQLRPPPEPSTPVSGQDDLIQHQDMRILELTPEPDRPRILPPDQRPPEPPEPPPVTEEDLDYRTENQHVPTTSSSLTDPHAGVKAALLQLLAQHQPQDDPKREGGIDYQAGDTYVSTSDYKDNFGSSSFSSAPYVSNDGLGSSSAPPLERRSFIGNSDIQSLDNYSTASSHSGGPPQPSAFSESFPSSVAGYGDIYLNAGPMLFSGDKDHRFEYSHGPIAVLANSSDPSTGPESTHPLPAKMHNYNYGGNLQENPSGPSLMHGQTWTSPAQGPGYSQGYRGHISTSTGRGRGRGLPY
Chain of Cyclin-dependent kinase 10 (Q15131 whole entry, the tested form may be a part): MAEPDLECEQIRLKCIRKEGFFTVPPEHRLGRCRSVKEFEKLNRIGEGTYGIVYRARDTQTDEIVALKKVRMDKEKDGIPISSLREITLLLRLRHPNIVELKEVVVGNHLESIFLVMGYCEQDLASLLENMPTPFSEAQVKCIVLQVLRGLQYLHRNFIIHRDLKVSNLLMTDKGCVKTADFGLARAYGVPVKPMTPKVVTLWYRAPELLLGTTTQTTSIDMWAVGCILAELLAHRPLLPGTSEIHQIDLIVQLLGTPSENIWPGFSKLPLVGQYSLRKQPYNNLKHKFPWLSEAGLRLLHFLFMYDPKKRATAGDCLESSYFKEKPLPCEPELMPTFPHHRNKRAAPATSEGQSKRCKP
Chain of Ribosomal protein S6 kinase alpha-3 (P51812 whole entry, the tested form may be a part): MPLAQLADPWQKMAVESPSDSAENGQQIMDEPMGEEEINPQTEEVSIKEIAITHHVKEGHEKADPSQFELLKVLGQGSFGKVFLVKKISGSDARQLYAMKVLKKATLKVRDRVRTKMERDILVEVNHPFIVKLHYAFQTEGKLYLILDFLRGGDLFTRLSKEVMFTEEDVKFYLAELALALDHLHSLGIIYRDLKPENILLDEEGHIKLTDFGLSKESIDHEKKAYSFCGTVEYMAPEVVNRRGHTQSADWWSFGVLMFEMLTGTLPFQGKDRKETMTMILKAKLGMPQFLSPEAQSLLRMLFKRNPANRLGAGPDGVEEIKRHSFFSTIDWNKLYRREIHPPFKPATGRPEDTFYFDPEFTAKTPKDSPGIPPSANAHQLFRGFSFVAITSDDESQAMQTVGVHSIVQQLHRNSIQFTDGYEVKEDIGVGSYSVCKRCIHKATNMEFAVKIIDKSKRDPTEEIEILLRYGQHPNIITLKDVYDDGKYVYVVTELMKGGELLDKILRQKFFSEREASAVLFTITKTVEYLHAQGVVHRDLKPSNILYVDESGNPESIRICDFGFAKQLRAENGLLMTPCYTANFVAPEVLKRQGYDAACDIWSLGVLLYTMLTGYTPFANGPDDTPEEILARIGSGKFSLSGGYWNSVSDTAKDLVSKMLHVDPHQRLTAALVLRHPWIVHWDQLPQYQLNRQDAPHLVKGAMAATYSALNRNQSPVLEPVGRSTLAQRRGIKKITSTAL

The molecule `CCOc1cc(N2CCC(O)CC2)ccc1Nc1ncc2c(n1)N(C)c1ccccc1C(=O)N2C` had a concentration at 312 h in [1] of 11.1 µM. The inhibition in series [2] was -7.5%; in [3] it was -0.9%; in [6], 31.5%; in series [13], 20.9%; in series [14] it was 49%; in series [17] it was -3.2%. Further, the inhibition worked out at 26.1% in series [18] and 28.1% in series [19]. Further, the half-life in series [4] was 2 h. Further, the inhibition at 10 µM in series [5] is 5.1%; in series [15] it was -10.6%. For the same molecule, the Activity is 5.8 g/dL in [7], “Non-Toxic” in [11], 235 U/L in series [21] and 6.4 mg/dL in [22]. The concentration for half-maximal inhibition (IC50) in [8], in [9], in series [10], in series [12], in [16] and in [20] was more than 50 µM each time. The half-inhibitory concentration (IC50) in series [23] is more than 50 µM.

The values above are taken from ChEMBL document CHEMBL5661979, “Pharmacological inhibition of BMK1 suppresses tumor growth through promyelocytic leukemia protein” (Cancer Cell, 2010).
